From article PMC11250141 (RSC Advances, 2024) come the findings set out here.

The nature of series [1]: Cell viability. In kind it is cell-based. The following applies: human, Caco-2 cells. An outline of the steps: (§1)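 Caco-2 and Vero cells were grown in DMEM with 10% FBS, and HUVEC in DMEM-F12 with 10% FBS, at 37 °C and 5% CO₂. Cells were seeded at 5.000 per well 24 h before treatment. Test compound was diluted from a 100 mM DMSO stock into 1% FBS medium at 1, 10, 30, 50, 100 and 150 µM. Controls were 10% DMSO and medium alone. At 24, 48 and 72 h, cells got resazurin (0.5 mg mL⁻¹ solution) for 4 h, read at ex 560/em 590 nm. IC50 was from curve fitting.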

The nature of series [2]: DPPH˙ scavenging activity. The conditions noted are these: 30 min, 515 nm; tested 10–100 µg mL^−1. In outline: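 Test compound (10–100 µg mL⁻¹) or 80% methanol control was mixed 1:2 (v/v) with DPPH solution, shaken, and kept 30 min at room temperature in the dark. Absorbance was read at 515 nm. Scavenging % = 100 × (1 − A sample/A DPPH blank). Ferulic and syringic acids served as references. Run in triplicate.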

Series [3] in a line: Cell viability. It is filed as cell-based. The following applies: African green monkey, Vero cells. An outline of the steps: as §1
Series [4] can be described thus: Cell viability. In kind it is cell-based. The conditions noted are these: human, HUVEC cells. An outline of the steps:
as §1

Series [5] in a line: Lipoperoxidation. The following applies: 220 °C; for Reduction in secondary oxidation (TBARS) in comparison with SOcontrol / TBARS value: SO + additive 200 ppm; for TBARS value: 30 min. In outline:
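Sunflower oil with 200 ppm test compound was heated on a hot plate at 25, 100, 180 and 220 °C for 30 min (ramp 2 °C min⁻¹). Oil (0.5 mL) was vortexed with TBA/TCA/HCl and centrifuged 3500 rpm for 5 min. Supernatant was heated 90 °C for 15 min and read at 535 nm against an MDA curve, as nmol MDA per mL oil. Unsupplemented oil was the control. Run in triplicate.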

For series [6] the following is noted: SO + additive at 200 ppm; for T 5 (5% mass loss) / T 10 (10% mass loss) / T 50 (50% mass loss) / T onset (decomposition temperature: onset temperature): TGA in air. An outline of the steps: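 Thermogravimetry of sunflower oil with 200 ppm test compound: about 10 mg oil in a Pt crucible was heated from ambient to 700 °C at 5 °C min⁻¹ in air (60 mL min⁻¹), with N₂ purge on the balance. Onset temperature and temperatures at 5, 10 and 50% mass loss came from TG/DTG curves and were compared with unsupplemented oil.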

Series [7] in a line: Cytotoxic effect, summary over the three cell lines. It is filed as cell-based. The conditions noted are these: human (Caco-2, HUVEC); African green monkey (Vero), Caco-2, HUVEC and Vero cells. In outline:
as §1

In series [1], `CCOc1ccc(/C=C/C(=O)O)cc1OC` [Compound 3a, (E)-3-(4-Ethoxy-3-methoxyphenyl)acrylic acid] registered a concentration for half-maximal inhibition (IC50) at 24 h of over 100 µM, an IC50 at 48 h of over 100 µM and an IC50 at 72 h of over 100 µM. Moreover, the “Antioxidant capacity (DPPH), IC50” value in series [2] was 56.50 ± 2.38 µg/mL. In series [3], this molecule gave a concentration for half-maximal inhibition (IC50) at 24 h of over 100 µM, a half-maximal inhibitory concentration (IC50) at 48 h of over 100 µM and an IC50 at 72 h of over 100 µM. In series [4], this molecule had an IC50 at 24 h of over 100 µM, a half-maximal inhibitory concentration (IC50) at 48 h of over 100 µM and an IC50 at 72 h of over 100 µM.
In series [1], `CCCOc1ccc(/C=C/C(=O)O)cc1OC` [Compound 3b, (E)-3-(3-Methoxy-4-propoxyphenyl)acrylic acid] returned an IC50 at 24 h of over 100 µM, a half-inhibitory concentration (IC50) at 48 h of over 100 µM and an IC50 at 72 h of over 100 µM. The “Antioxidant capacity (DPPH), IC50” value in series [2] turned out to be 90.43 ± 1.63 µg/mL. Also, in series [3], the IC50 at 24 h was over 100 µM, the IC50 at 48 h was over 100 µM and the half-maximal inhibitory concentration (IC50) at 72 h was over 100 µM. In addition, in series [5], the “Reduction in secondary oxidation (TBARS) in comparison with SOcontrol” value (shortened to “Reduction in secondary oxidation (TBARS)”) was determined as 5 times and the TBARS value amounted to 8.88 nmol/mL. Also, in series [6], the “Difference of degradation temperature in comparison to SO at 5% mass loss” value came out at 35 °C, the “Difference of degradation temperature in comparison to SO at 10% mass loss” value was 25 °C, the “Difference of degradation temperature in comparison to SO at 50% mass loss” value is 4 °C and the “T 5 (5% mass loss)” value came to 376 °C. In addition, in series [6], the “T 10 (10% mass loss)” value was found to be 390 °C, the “T 50 (50% mass loss)” value amounted to 423 °C and the “T onset (decomposition temperature: onset temperature)” value (“T onset” below) is 344 °C. Also, in series [4], the 50% inhibitory concentration (IC50) at 24 h was over 100 µM, the half-inhibitory concentration (IC50) at 48 h was over 100 µM and the half-maximal inhibitory concentration (IC50) at 72 h was over 100 µM.
In series [1], `CCCCCOc1ccc(/C=C/C(=O)O)cc1OC` [Compound 3c, (E)-3-(3-Methoxy-4-(pentyloxy)phenyl)acrylic acid] gave an IC50 at 24 h of over 100 µM, a 50% inhibitory concentration (IC50) at 48 h of over 100 µM and a 50% inhibitory concentration (IC50) at 72 h of over 100 µM. For the same molecule, the “Antioxidant capacity (DPPH), IC50” value in series [2] is over 100 µg/mL. In series [3], the IC50 at 24 h is over 100 µM, the IC50 at 48 h was over 100 µM and the IC50 at 72 h was over 100 µM. In addition, in series [5], the “Reduction in secondary oxidation (TBARS)” value is 6 times and the TBARS value stood at 7.68 nmol/mL. In addition, the “TBARS value (level of SO oxidation)” value in series [5] (SO + additive) stood at 7.68 nmol/L. In series [6], the “T 5 (5% mass loss)” value is 370 °C, the “T 10 (10% mass loss)” value was 386 °C, the “T 50 (50% mass loss)” value is 424 °C and the “T onset” value came to 343 °C. Moreover, in series [4], the half-maximal inhibitory concentration (IC50) at 24 h is over 100 µM, the half-inhibitory concentration (IC50) at 48 h is over 100 µM and the half-inhibitory concentration (IC50) at 72 h was over 100 µM.
Turning to `CCCCCCOc1ccc(/C=C/C(=O)O)cc1OC` [Compound 3d, (E)-3-(4-(Hexyloxy)-3-methoxyphenyl)acrylic acid], the IC50 at 24 h in series [1], in series [3] and in series [4] was over 100 µM throughout. In addition, the IC50 at 48 h in series [1], in series [3] and in series [4] was over 100 µM throughout. For the same molecule, the IC50 at 72 h in series [1], in series [3] and in series [4] was over 100 µM in each case. In addition, the “Antioxidant capacity (DPPH), IC50” value in series [2] was over 100 µg/mL.
In series [1], `CCCCCCCCOc1ccc(/C=C/C(=O)O)cc1OC` [Compound 3e, (E)-3-(3-Methoxy-4-(octyloxy)phenyl)acrylic acid] gave an IC50 at 24 h of over 100 µM, an IC50 at 48 h of over 100 µM and a half-inhibitory concentration (IC50) at 72 h of 96.2 ± 1.1 µM. In series [2], the “Antioxidant capacity (DPPH), IC50” value was over 100 µg/mL. Moreover, in series [3], the IC50 at 24 h was over 100 µM, the IC50 at 48 h is over 100 µM and the IC50 at 72 h was over 100 µM. Besides, in series [7], the IC50 was under 100 µM. In series [4], this molecule returned an IC50 at 24 h of 90 ± 1.03 µM, a 50% inhibitory concentration (IC50) at 48 h of 53.1 ± 1.02 µM and a concentration for half-maximal inhibition (IC50) at 72 h of 54.4 ± 1.05 µM.
For `CCCCCCCCCCOc1ccc(/C=C/C(=O)O)cc1OC` [Compound 3f, (E)-3-(4-(Decyloxy)-3-methoxyphenyl)acrylic acid], in series [1], the IC50 at 24 h was over 100 µM, the IC50 at 48 h stood at 88.7 ± 1.08 µM and the IC50 at 72 h stood at 76.8 ± 1.08 µM. The “Antioxidant capacity (DPPH), IC50” value in series [2] was over 100 µg/mL. Moreover, in series [3], the 50% inhibitory concentration (IC50) at 24 h was over 100 µM, the IC50 at 48 h is over 100 µM and the IC50 at 72 h was over 100 µM. The molecule also returned an IC50 in series [7] of under 100 µM. In series [4], this molecule registered an IC50 at 24 h of 55.6 ± 1.05 µM, an IC50 at 48 h of 26.4 ± 1.06 µM and a concentration for half-maximal inhibition (IC50) at 72 h of 25.4 ± 1.08 µM.
In the case of `COc1cc(C(=O)O)cc(OC)c1O` [Compound 4, syringic acid, reference compound], in series [2], the “Antioxidant capacity (DPPH), IC50” value was found to be 4.53 ± 0.19 µg/mL.
For `CCOc1c(OC)cc(C(=O)O)cc1OC` [Compound 5a, 4-Ethoxy-3,5-dimethoxybenzoic acid], the IC50 at 24 h in series [1], in series [3] and in series [4] was over 100 µM each time. Also, the half-inhibitory concentration (IC50) at 48 h in series [1], in series [3] and in series [4] was over 100 µM each time. The IC50 at 72 h in series [1], in series [3] and in series [4] was over 100 µM throughout. Besides, the “Antioxidant capacity (DPPH), IC50” value in series [2] was found to be 9.20 ± 0.91 µg/mL.
Regarding `CCCOc1c(OC)cc(C(=O)O)cc1OC` [Compound 5b, 3,5-Dimethoxy-4-propoxybenzoic acid], in series [1], the half-maximal inhibitory concentration (IC50) at 24 h was over 100 µM, the IC50 at 48 h is over 100 µM and the IC50 at 72 h was over 100 µM. The “Antioxidant capacity (DPPH), IC50” value in series [2] turned out to be 11.47 ± 0.58 µg/mL. Also, in series [3], the IC50 at 24 h is over 100 µM, the IC50 at 48 h is over 100 µM and the 50% inhibitory concentration (IC50) at 72 h was over 100 µM. In series [5], the “Reduction in secondary oxidation (TBARS)” value is 5 times. Also, in series [6], the “Increase of onset temperature of mass loss (Tonset) in comparison with SO” value came out at 24 °C, the “T 5 (5% mass loss)” value came out at 364 °C, the “T 10 (10% mass loss)” value was determined as 382 °C and the “T 50 (50% mass loss)” value is 420 °C. In addition, the “T onset” value in series [6] turned out to be 305 °C. In series [4], this molecule showed a half-maximal inhibitory concentration (IC50) at 24 h of over 100 µM, a concentration for half-maximal inhibition (IC50) at 48 h of over 100 µM and a half-maximal inhibitory concentration (IC50) at 72 h of over 100 µM.
In series [1], `CCCCCCOc1c(OC)cc(C(=O)O)cc1OC` [Compound 5d, 4-(Hexyloxy)-3,5-dimethoxybenzoic acid] came in with a 50% inhibitory concentration (IC50) at 24 h of over 100 µM, a half-inhibitory concentration (IC50) at 48 h of over 100 µM and an IC50 at 72 h of over 100 µM. Also, the “Antioxidant capacity (DPPH), IC50” value in series [2] was over 100 µg/mL. In series [3], the IC50 at 24 h is over 100 µM, the half-inhibitory concentration (IC50) at 48 h was over 100 µM and the concentration for half-maximal inhibition (IC50) at 72 h is over 100 µM. Moreover, in series [4], the 50% inhibitory concentration (IC50) at 24 h is over 100 µM, the IC50 at 48 h is over 100 µM and the IC50 at 72 h was over 100 µM.
As for `CCCCCCCCOc1c(OC)cc(C(=O)O)cc1OC` [Compound 5e, 3,5-Dimethoxy-4-(octyloxy)benzoic acid], in series [1], the half-inhibitory concentration (IC50) at 24 h is over 100 µM, the concentration for half-maximal inhibition (IC50) at 48 h is over 100 µM and the 50% inhibitory concentration (IC50) at 72 h is over 100 µM. The “Antioxidant capacity (DPPH), IC50” value in series [2] is over 100 µg/mL. Further, in series [3], the IC50 at 24 h is over 100 µM, the concentration for half-maximal inhibition (IC50) at 48 h is over 100 µM and the IC50 at 72 h is over 100 µM. Further, the IC50 in series [7] is under 100 µM. Moreover, in series [4], the IC50 at 24 h was over 100 µM, the IC50 at 48 h was determined as 55.9 ± 1.06 µM and the half-maximal inhibitory concentration (IC50) at 72 h turned out to be 53.3 ± 1.05 µM.
`CCCCCCCCCCOc1c(OC)cc(C(=O)O)cc1OC` [Compound 5f, 4-(Decyloxy)-3,5-dimethoxybenzoic acid]: the concentration for half-maximal inhibition (IC50) at 24 h in series [1] is over 100 µM; in series [3], over 100 µM; in series [4], 47.2 ± 1.04 µM. The IC50 at 48 h in series [1] was 70 ± 1.06 µM; in series [3], over 100 µM; in series [4], 35.4 ± 1.04 µM. The figures for the IC50 at 72 h in series [1], in series [3] and in series [4] were 62.8 ± 1.07 µM, over 100 µM and 29.3 ± 1.09 µM, respectively. Besides, the “Antioxidant capacity (DPPH), IC50” value in series [2] is over 100 µg/mL. In addition, the IC50 in series [7] is under 100 µM.

In general, IC50 refers to the concentration at which inhibition is half-maximal.
